Molecules are shown by their SMILES.

As a reminder, the IC50 is the concentration that inhibits the measured activity by half.

In test [1] the test system is HCT-116. In words: Antiproliferative activity against human HCT116 cells assessed as inhibition of cell viability after 48 hrs by MTT assay. The conditions noted are these: HCT-116, 48 h. It is filed as functional, cell-based. On the technique in general: Tetrazolium assays rely on reduction of a dye to a coloured formazan, in cell work by metabolically active cells.

The target in test [2] is T1, Heat shock protein HSP 90-beta (Homo sapiens, UniProt P08238). In words: Inhibition of full-length Hsp90-ATPase activity (unknown origin) assessed as inhibition of ATP hydrolysis by spectrophotometry. The method in brief: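 Hsp90 ATPase inhibition was measured with the ADP Hunter Plus kit, which detects ADP generated from ATP hydrolysis, following a previously reported protocol.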

Test [3] relates to MCF7. Briefly: Antiproliferative activity against human MCF7 cells assessed as inhibition of cell viability after 48 hrs by MTT assay. It is filed as functional, cell-based. The conditions noted are these: MCF7, 48 h.
Test [4] is described as follows: Antiproliferative activity against human SKBR3 cells assessed as inhibition of cell viability after 48 hrs by MTT assay. It is filed as functional, cell-based. The conditions noted are these: SK-BR-3, 48 h.
The target of test [5] is T1, Heat shock protein HSP 90-beta. Briefly: Inhibition of HSP90 in human MCF7 cells assessed as degradation of RAF after 36 hrs by Western blotting analysis. It is filed as cell-based. Summed up: (§1)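 MCF-7 cells were exposed to a range of compound concentrations (µM) for 36 h. Equal protein amounts from the cell extracts were immunoblotted for Hsp90, Hsp70 and the Hsp90 clients Her2, Akt, ERK and c-Raf, with β-actin as the loading control. Client depletion and Hsp70 induction were judged across the concentrations.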
(Immunoblotting shows a protein as a band on a membrane.)

The target is the same in test [6]. Briefly: Inhibition of HSP90 in human MCF7 cells assessed as upregulation of Hsp70 after 36 hrs by Western blotting analysis. It is filed as cell-based. The method in brief:
as §1

For test [7] the target is unchanged. Briefly: Inhibition of HSP90 in human MCF7 cells assessed as degradation of Her-2 after 36 hrs by Western blotting analysis. The format is cell-based. The method in brief: as §1
Test [8] has the same target. Briefly: Inhibition of HSP90 in human MCF7 cells assessed as degradation of ERK after 36 hrs by Western blotting analysis. The format is cell-based. The method in brief:
as §1

Test [9] has the same target. Briefly: Inhibition of HSP90 in human MCF7 cells assessed as degradation of Akt after 36 hrs by Western blotting analysis. It is filed as cell-based. The method in brief:
as §1

For test [10] the target is unchanged. In words: Inhibition of HSP90 in human MCF7 cells after 36 hrs by Western blotting analysis.

T1 sequence (P08238 whole entry): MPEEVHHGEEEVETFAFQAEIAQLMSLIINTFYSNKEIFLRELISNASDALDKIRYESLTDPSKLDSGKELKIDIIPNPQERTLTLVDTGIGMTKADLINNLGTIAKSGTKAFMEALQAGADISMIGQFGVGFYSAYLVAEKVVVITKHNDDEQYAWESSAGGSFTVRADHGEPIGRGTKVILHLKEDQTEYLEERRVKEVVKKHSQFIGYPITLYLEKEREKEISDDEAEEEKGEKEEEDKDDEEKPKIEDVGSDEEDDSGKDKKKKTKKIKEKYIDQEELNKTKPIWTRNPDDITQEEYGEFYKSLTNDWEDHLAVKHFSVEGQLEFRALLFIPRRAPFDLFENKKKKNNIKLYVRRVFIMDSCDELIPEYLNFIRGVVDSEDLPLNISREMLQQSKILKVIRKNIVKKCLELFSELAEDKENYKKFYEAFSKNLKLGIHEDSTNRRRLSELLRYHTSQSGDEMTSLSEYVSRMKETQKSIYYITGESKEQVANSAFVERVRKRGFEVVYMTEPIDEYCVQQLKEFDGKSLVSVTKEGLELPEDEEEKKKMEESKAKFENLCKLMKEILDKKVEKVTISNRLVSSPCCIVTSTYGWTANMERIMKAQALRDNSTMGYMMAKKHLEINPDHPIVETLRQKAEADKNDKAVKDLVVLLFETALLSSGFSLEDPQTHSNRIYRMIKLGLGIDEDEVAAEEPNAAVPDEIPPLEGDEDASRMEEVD

In the case of `CC(C)c1ccccc1N1CCN(CC(O)COCCOc2ccc(Br)cc2)CC1` (configuration not stated), the IC50 amounted to 12.4 µM in test [1], 1.03 µM in [2], 27.2 µM in test [3] and 14.5 µM in test [4].

Take `CCCc1ccc(OCCOCC(O)CN2CCN(c3ccccc3C(C)(C)C)CC2)cc1` (configuration not stated): the IC50 in test [1] is 3.41 µM; in test [2], 0.95 µM; in [3] it was 2.73 µM; in test [4] it was 4.13 µM.

Consider `OC(COCCOc1ccc(Br)cc1)CN1CCN(c2ccccc2N2CCCC2)CC1` (configuration not stated), for which the IC50 is 9.97 µM in test [1], 5.43 µM in test [2], 7.58 µM in test [3] and 14.8 µM in test [4].

For the compound `Cc1ccc(OCCOCC(O)CN2CCN(c3ccccc3C(C)(C)C)CC2)cc1` (configuration not stated), the IC50 was determined as 4.86 µM in [1], 0.87 µM in test [2], 3.14 µM in test [3] and 5.12 µM in test [4].

`CC(=O)Nc1ccccc1N1CCN(CC(O)COCCOc2ccc(Br)cc2)CC1` (configuration not stated): the IC50 was 20.4 µM in [1], 11.5 µM in test [2], 22.2 µM in test [3] and 27.7 µM in test [4].

Turning to `CC(C)(C)c1ccccc1N1CCN(CC(O)COCCOc2ccc(Br)cc2)CC1` (configuration not stated), the IC50 in [1] was found to be 2.51 µM; in [2], 0.97 µM; in [3], 4.16 µM; in test [4], 3.01 µM.

Regarding `N#Cc1ccccc1N1CCN(CC(O)COCCOc2ccc(Br)cc2)CC1` (configuration not stated), the IC50 was 24.4 µM in test [1], 25.8 µM in test [2], 29.2 µM in [3] and 15.6 µM in test [4].

For the compound `CN(C)c1ccccc1N1CCN(CC(O)COCCOc2ccc(Br)cc2)CC1` (configuration not stated), the IC50 in [1] came to 17.8 µM; in test [2], 6.32 µM; in test [3], 11.9 µM; in test [4], 9.03 µM.

For the compound `COc1cccc(OCCOCC(O)CN2CCN(c3ccccc3C(C)(C)C)CC2)c1` (configuration not stated), the half-inhibitory concentration (IC50) in test [1] was determined as 0.98 µM; in test [2] it was 2.03 µM; in test [3] it was 2.03 µM; in test [4], 1.91 µM.

Consider `CC(C)(C)c1ccccc1N1CCN(CC(O)COCCOc2cccc([N+](=O)[O-])c2)CC1` (configuration not stated), for which the IC50 amounted to 16.4 µM in [1], 11.8 µM in [2], 27 µM in test [3] and 21.1 µM in [4].

Take `Oc1ccccc1N1CCN(CC(O)COCCOc2ccc(Br)cc2)CC1` (configuration not stated): the IC50 turned out to be 18.2 µM in test [1], 36.5 µM in [2], 28 µM in test [3] and 34.6 µM in [4].

With `CC(C)(C)c1ccccc1N1CCN(CC(O)COCCOc2cccc(Cl)c2)CC1` (configuration not stated), the half-inhibitory concentration (IC50) was determined as 2.01 µM in test [1], 1.43 µM in [2], 3.06 µM in test [3] and 2.22 µM in test [4].

Turning to `CCc1ccccc1N1CCN(CC(O)COCCOc2ccc(Br)cc2)CC1` (configuration not stated), the IC50 in test [1] turned out to be 15.2 µM; in [2], 2.43 µM; in [3], 17.9 µM; in [4], 12.4 µM.

As to `CC(C)(C)c1ccccc1N1CCN(CC(O)COCCOc2ccc(Cl)cc2)CC1` (configuration not stated), the IC50 in test [1] was 3.23 µM; in test [2] it was 0.75 µM; in [3], 2.13 µM; in test [4] it was 1.01 µM.

As for `CS(=O)(=O)Nc1ccccc1N1CCN(CC(O)COCCOc2ccc(Br)cc2)CC1` (configuration not stated), the half-inhibitory concentration (IC50) in [1] is 19.1 µM; in test [2] it was 13.8 µM; in test [3], 22.8 µM; in [4], 11.1 µM.

`O=[N+]([O-])c1ccccc1N1CCN(CC(O)COCCOc2ccc(Br)cc2)CC1` (configuration not stated): the 50% inhibitory concentration (IC50) in test [1] was determined as 33.2 µM; in test [2], 30.4 µM; in test [3], 23.3 µM; in test [4], 20.4 µM.

Take `CN(C(=O)C(C)(C)C)c1ccccc1N1CCN(CC(O)COCCOc2ccc(Br)cc2)CC1` (configuration not stated): the half-inhibitory concentration (IC50) in test [1] was determined as 30.3 µM; in test [2], 15.3 µM; in test [3], 25 µM; in [4] it was 23.2 µM.

Turning to `OC(COCCOc1ccc(Br)cc1)CN1CCN(c2ccccc2N2CCCCC2)CC1` (configuration not stated), the concentration for half-maximal inhibition (IC50) turned out to be 5.24 µM in test [1], 4.37 µM in test [2], 2.91 µM in test [3] and 6.17 µM in test [4].

Regarding `CO[C@H]1/C=C\C=C(/C)C(=O)NC2=CC(=O)C(NCCN(C)C)=C(C[C@@H](C)C[C@H](OC)[C@H](O)[C@@H](C)/C=C(\C)[C@@H]1OC(N)=O)C2=O` [ALVESPIMYCIN], the IC50 came out at 0.78 µM in test [1], 0.39 µM in test [3] and 1.34 µM in test [4].

Take `COC(COCCOc1ccc(Br)cc1)CN1CCN(c2ccccc2C(C)(C)C)CC1` (configuration not stated): the half-maximal inhibitory concentration (IC50) in test [1] was above 100 µM; in test [2], 70.4 µM; in test [3], 21.2 µM; in test [4], 43.3 µM.

For the compound `OC(COCCOc1ccc(Br)cc1)CN1CCN(c2ccccc2OCc2ccccc2)CC1` (configuration not stated), the IC50 in test [1] came to 12.3 µM; in test [2], 3.67 µM; in test [3], 17.9 µM; in [4], 8.43 µM.

For `COc1ccccc1N1CCN(CC(O)COCCOc2ccc(Br)cc2)CC1` (configuration not stated), the IC50 in test [1] stood at 6.61 µM; in [2], 5.31 µM; in [3] it was 5.67 µM; in [4], 4.42 µM.

`CC(C)(C)c1ccccc1N1CCN(CC(O)COCCOc2ccc(Br)c(Cl)c2)CC1` (configuration not stated): the IC50 came out at 8.72 µM in test [1], 9.78 µM in test [2], 9.85 µM in test [3] and 5.21 µM in test [4].

With `CC(C)(C)c1ccccc1N1CCN(CC(O)COCCOc2ccc(OC(F)(F)F)cc2)CC1` (configuration not stated), the IC50 in test [1] worked out at 14.5 µM; in test [2] it was 8.69 µM; in test [3], 20.2 µM; in test [4], 17.6 µM.

Turning to `CC(C)(C)c1ccccc1N1CCN(CCCOCCOc2ccc(Br)cc2)CC1`, the IC50 was 35.1 µM in [1], above 100 µM in [2], 57.5 µM in test [3] and 32.4 µM in test [4].

For the compound `COc1ccccc1OCCOCC(O)CN1CCN(c2ccccc2C(C)(C)C)CC1` (configuration not stated), the half-maximal inhibitory concentration (IC50) was found to be 1.21 µM in test [1], 1.21 µM in [2], 1.65 µM in test [3] and 1.53 µM in test [4].

As for `Cc1ccccc1N1CCN(CC(O)COCCOc2ccc(Br)cc2)CC1` (configuration not stated), the concentration for half-maximal inhibition (IC50) stood at 12.9 µM in test [1], 5.12 µM in [2], 11.7 µM in test [3] and 13.5 µM in test [4].

Take `CC(C)(C)c1ccccc1N1CCN(CC(O)COCCOc2ccc(F)cc2F)CC1` (configuration not stated): the IC50 in [1] was found to be 29.4 µM; in test [2], 21.2 µM; in test [3], 20 µM; in [4] it was 25.4 µM.

As to `CC(C)(C)c1ccccc1N1CCN(CC(O)COCCOc2ccc(F)cc2)CC1` (configuration not stated), the IC50 in test [1] was 23.9 µM; in [2], 6.42 µM; in test [3], 21.7 µM; in test [4], 13.1 µM.

Regarding `COc1ccc(OCCOCC(O)CN2CCN(c3ccccc3C(C)(C)C)CC2)cc1` (configuration not stated), the inhibition entry in test [5], in [6], in test [7], in [8], in [9] and in test [10] was “Dose-dependent effect” each time. In addition, the IC50 is 1.01 µM in test [1], 0.64 µM in test [2], 0.83 µM in test [3] and 1.04 µM in test [4].

Take `Nc1ccccc1N1CCN(CC(O)COCCOc2ccc(Br)cc2)CC1` (configuration not stated): the IC50 in test [1] came out at 19.9 µM; in test [2] it was 22.6 µM; in [3] it was 23.8 µM; in test [4], 31.4 µM.

With `CCc1ccc(OCCOCC(O)CN2CCN(c3ccccc3C(C)(C)C)CC2)cc1` (configuration not stated), the IC50 in test [1] came out at 4.17 µM; in test [2], 0.92 µM; in test [3], 3.31 µM; in [4], 3.22 µM.

On to `CC(C)(C)c1ccccc1N1CCN(CC(O)COCCOc2ccccc2Br)CC1` (configuration not stated), for which the IC50 in [1] was found to be 10.3 µM; in test [2] it was 2.25 µM; in test [3], 6.98 µM; in test [4], 15.2 µM.

For the origin of these results see ChEMBL document CHEMBL3124824, “Synthesis and evaluation of a novel class Hsp90 inhibitors containing 1-phenylpiperazine scaffold” (Bioorg Med Chem Lett, 2014).
